Assay outcomes (PubChem BioAssay)
DNA FID counter: fluorescent intercalator displacement, NS3 helicase counter-screen; DNA fluorescent intercalator displacement, fluorescence; inhibition, % at 7.9 µM; hit rate 0.17% among 290,000; AID 1845; in the data active means inhibition above about 37%;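 further: higher means more ethidium bromide displaced from hairpin DNA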
MEX-5 binding: C. elegans MEX-5 TCR-2 RNA binding activity; MEX-5/FITC-TCR2 RNA binding, fluorescence polarization; hits give low values; hit rate 0.38% among 300,000; Q9XUB2; activity score (negative = inhibition of binding), % at 10 µM; AID 1832;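 active means inhibition past about -25% in most replicates, and total fluorescence under double the plate's negative control median, limit read from the data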
Target sequence (Q9XUB2 whole entry, looked up): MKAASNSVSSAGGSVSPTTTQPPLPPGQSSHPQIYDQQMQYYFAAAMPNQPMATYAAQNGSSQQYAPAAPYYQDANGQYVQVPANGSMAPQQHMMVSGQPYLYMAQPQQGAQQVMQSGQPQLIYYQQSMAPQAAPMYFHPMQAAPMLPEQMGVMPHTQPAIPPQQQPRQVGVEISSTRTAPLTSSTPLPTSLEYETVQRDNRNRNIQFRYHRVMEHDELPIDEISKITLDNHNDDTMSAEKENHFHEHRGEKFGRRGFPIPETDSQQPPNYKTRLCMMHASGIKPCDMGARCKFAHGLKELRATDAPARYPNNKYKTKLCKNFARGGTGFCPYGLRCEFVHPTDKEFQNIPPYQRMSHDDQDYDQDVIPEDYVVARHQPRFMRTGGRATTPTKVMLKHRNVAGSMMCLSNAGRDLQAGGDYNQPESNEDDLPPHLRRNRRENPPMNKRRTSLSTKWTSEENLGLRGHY
HCV core dimer: HCV core protein dimerization inhibition; TR-FRET GST/Flag-core106 dimerization, 1536-well; inhibition, % at 5 µM; hit rate 0.33% among 300,000; AID 1899;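 active means inhibition above the mean of all tested compounds plus 3 SD, set per screening campaign, cut at about 45% in these data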
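Assay system: GST-tagged and Flag-tagged HCV core protein residues 1-106 / Times: compound-protein-antibody incubation 4 h at 22.5 °C / Signal: time-resolved FRET, ex 340 nm, em 617 and 671 nm / Evaluation: % inhibition based on acceptor/donor emission ratio / Benchmarks: wells lacking GST-core106 and wells with excess unlabelled core106 / Repeats: singlicate, one well per compound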
NRP1-CendR mod: modulators of CendR peptide binding to human neuropilin-1 | O14786 | FAM-RPARPAR peptide binding to NRP-1, fluorescence polarization | inhibition, % at 25 µM | hit rate 0.85% among 360,000;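 active means inhibition or corrected inhibition above about 18%, plus a signal ratio from 0.5 to 1.5, limit read from the data, passing the limit was not always enough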
Each line names hits and unclear results; the compound was inactive in the other large screens; ! = not active in a repeat. Compounds with a hit are over-represented: about 1.5% of the library has one in this group of screens.

CC(C)c1ccc(CN(C(=O)c2cccs2)C2CCS(=O)(=O)C2)cc1 (stereo unspecified)	NRP1-CendR mod 17.9
COc1ccc(/C=N/NC(=O)c2nc(Cl)c(Cl)c(N)c2Cl)cc1COc1ccc(F)cc1F	HCV core dimer 53
CCCCNC(=O)c1onc(CSc2nc3ccccc3[nH]2)c1C(=O)NCCCC	none
CC(=O)Nc1ccc(S(=O)(=O)N2CCN=C2SCc2cccnc2)cc1	NRP1-CendR mod 29
COc1ccc(NC(=O)COC(=O)c2ccc(S(=O)(=O)N3CCCCCC3)cc2)c(OC)c1	none (no result: DNA FID counter, MEX-5 binding, HCV core dimer)
CCCCN(C(=O)c1cccc(-n2cccc2)c1)c1c(N)n(Cc2ccccc2)c(=O)[nH]c1=O	HCV core dimer 47.6 (no result: DNA FID counter)
CCCN1CC=C2C(C#N)=C(N)C(C#N)(C#N)C(c3cccc(OC)c3OC)C2C1 (stereo unspecified)	MEX-5 binding -67.1
CCn1c2ccccc2c2cc(/C=N/NC(=O)c3cccc(C)c3)ccc21	HCV core dimer 47.9
O=C(COC(=O)c1cccc(S(=O)(=O)N2CCc3ccccc3C2)c1)NCc1ccco1	HCV core dimer 51
CCCCC[C@@H](C)N1C[C@H](COCc2ccccc2)Oc2cc(N3CCC[C@@H]3CO)ccc2S1(=O)=O	none (no result: DNA FID counter, MEX-5 binding, HCV core dimer)
c1coc(-c2ccnc3nc(-n4cccc4)nn23)c1	HCV core dimer 56
COc1ccc(C(=O)Nc2cc(OC)c(NC(=O)Nc3ccccc3)cc2OC)cc1	none (no result: DNA FID counter, MEX-5 binding, HCV core dimer)
Cc1cc(NC(=O)NC(=O)c2ccccc2NC(=O)C(C)N)ccc1Oc1ncc(Br)cn1 (stereo unspecified)	none (no result: DNA FID counter, MEX-5 binding, HCV core dimer)
CCOC(=O)c1c(NC(=O)c2c(C)noc2C)sc2c1CCCCC2	NRP1-CendR mod 34.9
CN(CCNC(=O)c1cccc(N2CCCC2=O)c1)Cc1ccccc1	NRP1-CendR mod 17.6
COc1ccc(NC(=O)c2cccc(-c3ccc(O)cc3)c2)cn1	NRP1-CendR mod 41
COc1cccc(C2CC(c3ccccc3Cl)n3ncnc3N2)c1 (stereo unspecified)	NRP1-CendR mod 30
COc1cc(C(O)c2nc3ccccc3n2C(C)C)cc(OC)c1OC (stereo unspecified)	DNA FID counter 53
CC(C)NC(=O)NC(=O)COC(=O)c1c2c(nc3ccccc13)CCC2	none
COc1cccc2cc(-c3nc4ccccc4o3)c(=O)oc12	NRP1-CendR mod 30
OCc1ccccc1OCCCOc1cccc2cccnc12	NRP1-CendR mod 32.7
Fc1cccc(Cc2c(-c3ccco3)nc3c(Cl)cc(C(F)(F)F)cn23)c1	none (no result: DNA FID counter, MEX-5 binding, HCV core dimer)
CC(C)NC(=O)C1(C)CN(S(C)(=O)=O)CC(=O)N1C1CCN(Cc2ccccc2)CC1 (stereo unspecified)	none (no result: DNA FID counter, MEX-5 binding, HCV core dimer)
O=C(/C=C/c1ccco1)N/C(=C\c1ccccc1)C(=O)NCCc1nc2ccccc2[nH]1	NRP1-CendR mod 40
COc1ccc(CNC(=O)Nc2nc(C(N)Cc3ccc(C(F)(F)F)cc3)cs2)cc1 (stereo unspecified)	none (no result: DNA FID counter, MEX-5 binding, HCV core dimer)
CC1=NN(c2ccccc2)C(=O)/C1=C/C=C/c1ccccc1	none
CC(=O)N1CCN(C(c2ccccc2)c2nnnn2C(C)(C)C)CC1 (stereo unspecified)	none (no result: DNA FID counter, MEX-5 binding, HCV core dimer)
Cc1cc(C)c[n+](-c2[nH]c(=O)sc2/C=N/NC([S-])=Nc2ccccc2)c1	MEX-5 binding -49.0, NRP1-CendR mod 46.9
Cc1oc(-c2ccc(F)cc2)cc1-c1nn2c(-c3ccoc3C)nnc2s1	HCV core dimer 90.9 (no result: DNA FID counter)
OC[C@@H]1CN(Cc2ccc(-c3ccccc3)cc2)C[C@H](n2cnc3c(N4CCCC4)ncnc32)O1	none (no result: DNA FID counter, MEX-5 binding, HCV core dimer)
O=C(COc1ccc(/C=N/NC(=O)c2ccncc2)cc1)Nc1cccc([N+](=O)[O-])c1	none
Cc1cc(C(=O)CSc2nc(N)cc(=O)[nH]2)c(C)n1CC1CCCO1 (stereo unspecified)	NRP1-CendR mod 21 (no result: DNA FID counter, MEX-5 binding, HCV core dimer)
CCOC(=O)c1[nH]c(=S)[nH]c1C	none (no result: DNA FID counter, MEX-5 binding, HCV core dimer)
CCCCN(C(=O)c1cccc(N2C(=O)c3ccccc3C2=O)c1)c1c(N)n(CC(C)C)c(=O)[nH]c1=O	none (no result: DNA FID counter, MEX-5 binding, HCV core dimer)
Cc1ccc2c(c1)c1c3n2CCN(CC(O)CNC(C)C)C3CCC1 (stereo unspecified)	DNA FID counter 44.8
COC(=O)C1=NN(C(=O)c2ccccc2)C(O)(c2ccc([N+](=O)[O-])cc2)C1 (stereo unspecified)	none (no result: HCV core dimer)
O=C(c1ccc(-c2nnc(Nc3ccccc3)c3ccccc23)cc1)N1C[C@H]2C[C@H](C1)c1cccc(=O)n1C2	HCV core dimer 60.4
Cc1ccc(Cl)c2c(N=Nc3ccccc3)c(O)[nH]c12	MEX-5 binding -43.5 (no result: HCV core dimer)
Cc1noc(C)c1C(=O)Nc1sc2c(c1C(N)=O)CCCCC2	none
C#CCOCCOCCOCCNc1nc(N2CCN(C(=O)CCCCCCCCCCNC(=O)[C@H](CCCCN)n3cc(C)nn3)CC2)nc(N2CCN(C(=O)CCCCCCCCCCNC(=O)[C@H](CCCN=C(N)N)n3cc(C[C@@H](C)CC)nn3)CC2)n1	none (no result: DNA FID counter, MEX-5 binding, NRP1-CendR mod)
C=CC(=O)Nc1ccc(Nc2nc(NC3CCC(N(C)C)CC3)nc3c2ncn3C(C)C)cc1 (stereo unspecified)	NRP1-CendR mod 27.0 (no result: DNA FID counter, MEX-5 binding, HCV core dimer)
C=CCN1c2ccccc2[C@]23C[C@@H](C(=O)OC)N=C2NC(C(=O)OC)=C(C(=O)OC)[C@H]13	NRP1-CendR mod 33 (no result: DNA FID counter)
Cc1ccc(C(CCN(Cc2ccccc2)C(=O)c2ccco2)c2ccco2)cc1 (stereo unspecified)	none
COc1ccc(C(C)=O)cc1CN1C(=O)C(C)ON=C1c1ncccc1C (stereo unspecified)	none (no result: DNA FID counter, MEX-5 binding, HCV core dimer)
CC1=NN(C(N)=S)C(=O)C1N=Nc1c(Cl)cc([N+](=O)[O-])cc1Cl (stereo unspecified)	MEX-5 binding -31
CCCCCCCCN1C(=O)[C@H](CC(=O)NCc2ccccc2)C[C@@]2(C(=O)OC)CCCCC=C12	none (no result: DNA FID counter, MEX-5 binding, HCV core dimer)
CCOC(=O)Cc1cnc(NC(=O)NC(C(=O)OCC)(c2ccccc2)C(F)(F)F)s1 (stereo unspecified)	NRP1-CendR mod 37.4
COc1ccc(OC)c(C(O)c2nc3ccccc3n2C(C)C)c1 (stereo unspecified)	none
CC(=O)c1ccc(S(=O)(=O)N2CCN(CC(=O)Nc3ccccc3C(=O)NC3CC3)CC2)cc1	NRP1-CendR mod 17.1 (no result: DNA FID counter, MEX-5 binding, HCV core dimer)
Cc1sc2nc(SCC(=O)N(CCO)CCO)nc(N)c2c1C	none
CCOc1ccc(N2CSC3=C(C#N)C(c4ccco4)CC(=O)N3C2)cc1 (stereo unspecified)	HCV core dimer 78
CCC(C)Sc1ccc([C@H]2N[C@@](C)(C(=O)OC)[C@H]3C(=O)N(C)C(=O)[C@@H]23)cc1OC (stereo partly specified)	none (no result: DNA FID counter)
CCOc1ccccc1NC(=O)c1cccc(S(=O)(=O)N(Cc2ccccc2)c2ccccc2OC)c1	NRP1-CendR mod 30.2
COc1ccc(/C=N/NC(=O)c2nc(Cl)c(Cl)c(N)c2Cl)cc1COc1ccccc1F	HCV core dimer 57
CCOC(=O)[C@]12CCC=C1N(Cc1ccc(Cl)cc1Cl)C(=O)[C@H](CC(=O)NCc1ccc(OC)c(OC)c1)C2	none (no result: DNA FID counter, MEX-5 binding, HCV core dimer)
NC(=O)C1=C[C@H](c2ccc(Br)cc2)C[C@H](OCc2ccc(CO)cc2)O1	NRP1-CendR mod 26
Cc1ccc(OCC(=O)OCC(=O)NC2CCCCCC2)cc1C	none (no result: DNA FID counter, MEX-5 binding, HCV core dimer)
O=C(NCc1ccccc1)C1C(c2ccccc2)=Nc2ccccc2N1C(=O)c1cccnc1 (stereo unspecified)	none (no result: DNA FID counter, MEX-5 binding, HCV core dimer)
CCCSc1ccc([C@H]2N[C@@](C)(C(=O)OC)[C@H]3C(=O)N(C)C(=O)[C@@H]23)cc1OC	NRP1-CendR mod 27.5 (no result: DNA FID counter)
Cc1ccccc1/C=C/c1nc2ccccc2c(=O)n1Cc1ccccc1	none
CCOC(=O)Cc1c(C)c2c(C)[nH]nc2oc1=O	NRP1-CendR mod 43
Cc1cccc(N2CCN(C(=O)c3ccc(N4CCCC4=O)cc3)CC2C)c1 (stereo unspecified)	none
COc1ccc(C(C)(NC(C)=O)c2nc(-c3ccc(F)cc3OC)cs2)cc1 (stereo unspecified)	none (no result: DNA FID counter, MEX-5 binding, HCV core dimer)
